According to ChEMBL document CHEMBL4052702 (Bioorg Med Chem Lett, 2017):
Calls of active or inactive are those of the source. The rule behind the calls is not given here.

How the values were obtained:
[1] = target: T1, Histone deacetylase 2 (Homo sapiens, UniProt Q92769); experiment: Inhibition of HDAC2 (unknown origin) assessed as remaining enzyme activity at 1.25 uM by ELISA-based assay
Summary of the method: (§1)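 Isoform screen by ELISA-based HDAC activity assay against HDAC1, HDAC2, HDAC3 and HDAC6. Each analog was tested at one final concentration: 0.025, 0.125, 0.25 or 1.25 µM. Read-out is percent deacetylase activity remaining, given as the mean with standard error of at least two independent trials.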

[2] = target: T2, Protein deacetylase HDAC6 (Homo sapiens, UniProt Q9UBN7); experiment: Inhibition of HDAC6 (unknown origin) by ELISA-based assay
T2 sequence (Q9UBN7 whole entry): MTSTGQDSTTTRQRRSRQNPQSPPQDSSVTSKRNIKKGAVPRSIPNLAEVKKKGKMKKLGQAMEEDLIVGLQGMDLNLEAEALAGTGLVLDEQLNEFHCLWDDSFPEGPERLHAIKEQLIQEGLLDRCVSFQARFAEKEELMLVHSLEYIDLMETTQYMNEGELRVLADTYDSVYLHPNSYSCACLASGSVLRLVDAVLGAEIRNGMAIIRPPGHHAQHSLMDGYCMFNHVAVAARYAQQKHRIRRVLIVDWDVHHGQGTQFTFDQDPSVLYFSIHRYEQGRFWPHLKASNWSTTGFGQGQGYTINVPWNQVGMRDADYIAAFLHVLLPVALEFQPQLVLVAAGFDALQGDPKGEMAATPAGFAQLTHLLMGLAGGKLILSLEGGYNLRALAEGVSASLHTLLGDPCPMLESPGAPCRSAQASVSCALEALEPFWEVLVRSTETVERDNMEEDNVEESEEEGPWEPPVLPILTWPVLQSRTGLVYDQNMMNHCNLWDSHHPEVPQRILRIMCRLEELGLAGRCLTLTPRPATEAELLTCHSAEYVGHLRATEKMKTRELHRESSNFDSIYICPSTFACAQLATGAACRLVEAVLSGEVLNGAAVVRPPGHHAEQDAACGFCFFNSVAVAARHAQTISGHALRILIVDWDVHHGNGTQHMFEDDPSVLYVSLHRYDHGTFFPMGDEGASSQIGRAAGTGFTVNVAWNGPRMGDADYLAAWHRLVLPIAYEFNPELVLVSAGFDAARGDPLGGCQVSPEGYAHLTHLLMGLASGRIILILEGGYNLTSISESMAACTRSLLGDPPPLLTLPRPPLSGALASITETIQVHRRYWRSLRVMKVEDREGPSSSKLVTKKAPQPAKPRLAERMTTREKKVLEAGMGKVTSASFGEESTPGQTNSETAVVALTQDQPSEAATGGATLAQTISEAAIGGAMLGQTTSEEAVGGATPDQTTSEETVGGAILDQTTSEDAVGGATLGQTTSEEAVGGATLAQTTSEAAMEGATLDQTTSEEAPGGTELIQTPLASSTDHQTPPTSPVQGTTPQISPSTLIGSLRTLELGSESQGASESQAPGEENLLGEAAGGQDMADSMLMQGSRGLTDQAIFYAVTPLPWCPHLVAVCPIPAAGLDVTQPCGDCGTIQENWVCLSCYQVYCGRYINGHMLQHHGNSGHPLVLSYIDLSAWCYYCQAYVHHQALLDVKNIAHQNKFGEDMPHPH

[3] = target: T3, Histone deacetylase 3 (Homo sapiens, UniProt O15379); experiment: Inhibition of HDAC3 (unknown origin) assessed as remaining enzyme activity at 8 x 10^-6 M by ELISA-based assay
[4] = target: T4, Protein deacetylase HDAC6 (Homo sapiens) (UniProt Q9UBN7); experiment: Inhibition of HDAC6 (unknown origin) assessed as remaining enzyme activity at 1 x 10^-7 M by ELISA-based assay
T4 sequence (whole entry): T2 sequence (Q9UBN7 whole entry)

[5] = target: T5, Histone deacetylase 1 (Homo sapiens, UniProt Q13547); experiment: Inhibition of HDAC1 (unknown origin) assessed as remaining enzyme activity at 1.25 uM by ELISA-based assay; summary of the method: as §1
[6] = species on record: Homo sapiens; experiment: Inhibition of HDAC in human HeLa-S3 cells lysates assessed as remaining enzyme activity at 1.25 x 10^-6 M pre-incubated for 15 mins before HDAC-Glo I/II substrate addition and measured after 30 mins post substrate addition; format: cell-free
[7] = target: T1, Histone deacetylase 2; experiment: Inhibition of HDAC2 (unknown origin) assessed as remaining enzyme activity at 8 x 10^-6 M by ELISA-based assay
[8] = target: T5, Histone deacetylase 1; experiment: Inhibition of HDAC1 (unknown origin) assessed as remaining enzyme activity at 8 x 10^-6 M by ELISA-based assay
[9] = species on record: Homo sapiens; experiment: Inhibition of HDAC in human HeLa-S3 cells lysates assessed as remaining enzyme activity at 5 x 10^-6 M pre-incubated for 15 mins before HDAC-Glo I/II substrate addition and measured after 30 mins post substrate addition; format: cell-free
[10] = target: T3, Histone deacetylase 3; experiment: Inhibition of HDAC3 (unknown origin) assessed as remaining enzyme activity at 1.25 uM by ELISA-based assay; summary of the method: as §1
[11] = target: T3, Histone deacetylase 3; experiment: Inhibition of HDAC3 (unknown origin) assessed as remaining enzyme activity at 1.6 x 10^-5 M by ELISA-based assay
[12] = target: T4, Protein deacetylase HDAC6 (Homo sapiens); experiment: Inhibition of HDAC6 (unknown origin) assessed as remaining enzyme activity at 1.25 uM by ELISA-based assay
Summary of the method: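 Single-concentration isoform screen using an ELISA-based HDAC activity assay, run in parallel against HDAC1, HDAC2, HDAC3 and HDAC6. Read-out is percent deacetylase activity remaining, given as the mean of at least two independent trials with standard error.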

[13] = species on record: Homo sapiens; experiment: Inhibition of HDAC in human HeLa-S3 cells lysates assessed as remaining enzyme activity at 2.5 x 10^-6 M pre-incubated for 15 mins before HDAC-Glo I/II substrate addition and measured after 30 mins post substrate addition; format: cell-free
[14] = target: T1, Histone deacetylase 2; experiment: Inhibition of HDAC2 (unknown origin) assessed as remaining enzyme activity at 1.6 x 10^-5 M by ELISA-based assay
[15] = species on record: Homo sapiens; experiment: Inhibition of HDAC in human HeLa-S3 cells lysates assessed as remaining enzyme activity at 2 x 10^-5 M pre-incubated for 15 mins before HDAC-Glo I/II substrate addition and measured after 30 mins post substrate addition; format: cell-free
[16] = species on record: Homo sapiens; experiment: Inhibition of HDAC in human HeLa-S3 cells lysates assessed as remaining enzyme activity at 1 x 10^-5 M pre-incubated for 15 mins before HDAC-Glo I/II substrate addition and measured after 30 mins post substrate addition; format: cell-free
[17] = target: T5, Histone deacetylase 1; experiment: Inhibition of HDAC1 in human U937 cells assessed as increase in acetylated-histone H3 level at 10 to 40 uM incubated for 18 hrs by Western blot method; format: cell-based
Summary of the method: (§2)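 U937 cells were treated with 10–40 µM compound, with a 1% DMSO vehicle control. Cells were then lysed and the lysates run on SDS-PAGE and transferred to PVDF. Blots were probed for histone H3 acetyl-Lys9, which reports class I HDAC (1, 2, 3) inhibition, with GAPDH as the loading control. Repeat trials were run.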

[18] = target: T3, Histone deacetylase 3; experiment: Inhibition of HDAC3 in human U937 cells assessed as increase in acetylated-histone H3 level at 10 to 40 uM incubated for 18 hrs by Western blot method; format: cell-based; summary of the method: as §2
[19] = target: T1, Histone deacetylase 2; experiment: Inhibition of HDAC2 (unknown origin) assessed as remaining enzyme activity at 0.25 uM by ELISA-based assay; summary of the method: as §1

T1 sequence (Q92769 whole entry, canonical isoform): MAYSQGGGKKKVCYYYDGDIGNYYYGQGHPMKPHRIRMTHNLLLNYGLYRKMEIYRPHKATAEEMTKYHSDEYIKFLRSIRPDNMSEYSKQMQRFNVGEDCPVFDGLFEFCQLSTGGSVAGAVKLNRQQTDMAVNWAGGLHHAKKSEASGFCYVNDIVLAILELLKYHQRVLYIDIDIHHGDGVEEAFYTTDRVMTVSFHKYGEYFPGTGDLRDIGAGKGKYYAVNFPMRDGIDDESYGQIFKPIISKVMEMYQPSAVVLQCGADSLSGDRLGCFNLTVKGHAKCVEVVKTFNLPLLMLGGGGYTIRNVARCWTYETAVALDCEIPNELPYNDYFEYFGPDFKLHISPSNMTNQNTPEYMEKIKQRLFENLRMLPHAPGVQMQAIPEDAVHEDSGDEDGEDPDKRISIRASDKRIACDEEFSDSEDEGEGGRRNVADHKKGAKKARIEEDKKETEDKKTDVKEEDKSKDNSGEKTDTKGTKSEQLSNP
T3 sequence (O15379 whole entry): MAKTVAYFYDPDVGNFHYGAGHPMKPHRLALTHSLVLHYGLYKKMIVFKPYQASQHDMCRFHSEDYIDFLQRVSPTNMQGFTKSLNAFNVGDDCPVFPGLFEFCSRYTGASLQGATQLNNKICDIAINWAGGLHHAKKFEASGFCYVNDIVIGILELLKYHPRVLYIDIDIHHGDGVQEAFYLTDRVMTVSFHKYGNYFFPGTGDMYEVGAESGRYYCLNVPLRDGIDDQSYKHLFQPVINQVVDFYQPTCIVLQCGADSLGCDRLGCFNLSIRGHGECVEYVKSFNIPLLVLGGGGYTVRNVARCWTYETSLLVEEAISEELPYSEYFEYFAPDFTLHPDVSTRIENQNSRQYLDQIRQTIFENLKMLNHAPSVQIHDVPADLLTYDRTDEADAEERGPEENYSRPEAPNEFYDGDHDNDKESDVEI
T5 sequence (Q13547 whole entry): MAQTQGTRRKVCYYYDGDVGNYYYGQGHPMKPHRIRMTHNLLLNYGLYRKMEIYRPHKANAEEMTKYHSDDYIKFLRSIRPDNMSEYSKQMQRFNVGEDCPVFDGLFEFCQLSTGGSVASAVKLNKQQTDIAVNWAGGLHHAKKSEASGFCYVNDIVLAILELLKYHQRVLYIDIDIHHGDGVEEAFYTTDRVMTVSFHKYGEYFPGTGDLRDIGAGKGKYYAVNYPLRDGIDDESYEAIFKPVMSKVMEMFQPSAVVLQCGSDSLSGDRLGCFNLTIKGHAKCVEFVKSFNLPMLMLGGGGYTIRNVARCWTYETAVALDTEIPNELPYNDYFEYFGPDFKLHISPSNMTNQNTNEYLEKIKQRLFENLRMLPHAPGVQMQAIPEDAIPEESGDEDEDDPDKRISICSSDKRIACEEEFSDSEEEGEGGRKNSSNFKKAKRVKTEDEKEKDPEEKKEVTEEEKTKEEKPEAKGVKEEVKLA

Compound	Activity [1] [%]	IC50 [2] [µM]	Activity [3] [%]	Activity [4] [%]	Activity [5] [%]	Activity [6] [%]	Activity [7] [%]	Activity [8] [%]	Activity [9] [%]	Activity [10] [%]	Activity [11] [%]	Activity [12] [%]	Activity [13] [%]	Activity [14] [%]	Activity [15] [%]	Activity [16] [%]	inhibition [17]	inhibition [18]	Activity [19] [%]
CCCCCCC(CCCC(=O)NO)CCC(=O)Nc1ccccc1 (configuration not stated)	72	0.41	27	69	64	92	21	22	58	71	12	28	83	14	15	35	–	–	–
O=C(CCCC(CCC(=O)Nc1ccccc1)Cc1ccccc1)NO (configuration not stated)	74	0.27	43	76	69	93	30	27	56	74	23	17	78	19	17	33	Active	Active	–
CCCCC(CCCC(=O)NO)CCC(=O)Nc1ccccc1 (configuration not stated)	–	0.32	–	70	–	–	–	–	–	–	–	–	–	–	–	–	–	–	83
